From ChEMBL document CHEMBL4715822, “Structure-based lead optimization to improve antiviral potency and ADMET properties of phenyl-1H-pyrrole-carboxamide entry inhibitors targeted to HIV-1 gp120” (Eur J Med Chem, 2018)
Converted amounts (≈) assume the structure as drawn.

Tests used:
[1] = Apparent permeability across apical to basolateral side in human Caco2 cells incubated for 2 hrs by LC-MS/MS analysis; format: ADME, cell-based, Caco-2; details: Caco-2
In short: (§1)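 Caco-2 monolayers grown three weeks to differentiate; compound in transport buffer pH 7.4 (glucose, 10 mM HEPES, HBSS) added apical (A-B) or basal (B-A) side, with or without 100 μM verapamil; 2 h incubation, both sides sampled. Lucifer yellow 100 μM on A side checks integrity (≤2% transport). Papp = (dQ/dt)/(C0 × A); efflux ratio = Papp(B→A)/Papp(A→B).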

[2] = Induction viral infection in pseudovirus HIV1 ADA infected in dog Cf2Th-CCR5 cells incubated for overnight followed by pretreated for 30 mins and added to cells measured after 48 hrs by luciferase-based assay; format: cell-based; details: human immunodeficiency virus 1, cf2th-ccr5, 48.5 h
[3] = Solubility in 2 % DMSO at pH 7.4 at 500 uM incubated for 90 mins in shaker by spectrophotometry; format: physicochemical
In short: (§2)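 DMSO stock diluted to 500 μM in universal aqueous buffer pH 7.4 with 2 or 5% DMSO final; quadruplicate, 90 min shaking at room temperature in filter plate, vacuum filtered; filtrate in 20% acetonitrile read by UV absorbance at six wavelengths. Filtrate/standard ratio binned as ~500, 100–500 or <100 μM.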

[4] = Metabolic stability in human liver microsomes assessed as intrinsic clearance at 3 uM incubated for 120 mins by LC-MS/MS analysis; format: ADME, Microsome; details: read-out: CLH
[5] = Solubility in 5% DMSO at pH 7.4 at 500 uM incubated for 90 mins in shaker by spectrophotometry; format: physicochemical; in short: as §2
[6] = system: Human immunodeficiency virus 1; test: Antiviral activity against pseudovirus HIV-1 HXB-2 harboring Env A204D mutant infected in human U87.CD4.CXCR4 cells assessed as reduction in viral infection pretreated for 30 mins before viral infection and measured after 3 days by luciferase based assay; format: functional, cell-based, M:B_HXB2R
In short: (§3)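 Pseudoviruses made in HEK293T by co-transfecting an Env-deleted backbone (pSG3Δenv or pNL4-3.Luc.R-.E-) with an HXB-2 Env plasmid carrying single or double substitutions; Env sequences confirmed by sequencing. Virus pretreated 30 min with graded compound, added to U87-CD4-CXCR4 cells (1 × 10⁴/well, plated overnight), incubated 3 days. Cells lysed, luciferase measured, IC50 calculated.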

[7] = Protein binding in human plasma assessed as unbound fraction at 5 uM by LC-MS/MS analysis; format: ADME, cell-free
[8] = system: Human immunodeficiency virus 1; test: Antiviral activity against HIV-1 ADA infected in human MOLT-4 cells assessed as reduction in viral transmission to TZM-bl cells incubated for 48 hrs by luciferase based assay; format: functional, organism-based; details: Human immunodeficiency virus 1, ADA, MOLT-4, 48 h
[9] = system: Human immunodeficiency virus 1; test: Antiviral activity against HIV-1 3B infected in human H9 cells assessed as reduction in viral transmission to TZM-bl cells incubated for 48 hrs by luciferase based assay; format: functional, organism-based; details: Human immunodeficiency virus 1, 3B, H9, 48 h
[10] = Apparent permeability across basolateral to apical side in human Caco2 cells incubated for 2 hrs by LC-MS/MS analysis; format: ADME, cell-based, Caco-2; details: Caco-2; in short: as §1
[11] = system: Human immunodeficiency virus 1; test: Antiviral activity against pseudovirus HIV-1 HXB-2 harboring Env I424F mutant infected in human U87.CD4.CXCR4 cells assessed as reduction in viral infection pretreated for 30 mins before viral infection and measured after 3 days by luciferase based assay; format: functional, cell-based, M:B_HXB2R; in short: as §3
[12] = (§4) Cytotoxicity against human TZM-bl cells assessed as reduction in cell viability incubated for 3 days by XTT assay; format: cell-based; details: TZM-bl cells, time 3 day
[13] = Metabolic stability in human liver microsomes assessed as parent compound remaining at 3 uM incubated for 120 mins by LC-MS/MS analysis; format: ADME, Microsome; details: read-out: Stabilty
[14] = (§5) Cytotoxicity against human MT2 cells assessed as reduction in cell viability incubated for 4 days by XTT assay; format: cell-based; details: MT2 cells, time 4 day
[15] = Cytotoxicity against dog Cf2Th-CCR5 cells assessed as reduction in cell viability incubated for 48 hrs by XTT assay; format: cell-based, Canis lupus familiaris; details: for CC50 at 48 h: Cf2Th-CCR5 cells; for CC50: cf2th-ccr5, 48 h
[16] = Cytotoxicity against human PBMC cells assessed as reduction in cell viability incubated for 1 hr followed by complete medium addition and measured after 48 hrs by XTT assay; format: cell-based
[17] = system: Human immunodeficiency virus 1; test: Antiviral activity against pseudovirus HIV-1 HXB-2 harboring Env M434I mutant infected in human U87.CD4.CXCR4 cells assessed as reduction in viral infection pretreated for 30 mins before viral infection and measured after 3 days by luciferase based assay; format: functional, cell-based, M:B_HXB2R; in short: as §3
MT2 = test: as §5; format: cell-based; details: mt2, 96 h, time 4 day
[18] = Inhibition of HIV1 gp120-mediated cell-cell fusion between viral envelope expressing in human HL2/3 cells to CD4/CCR5 receptor expressing in human TZM-bl cells after 1 hr by luciferase reporter gene assay; format: cell-based; details: Human immunodeficiency virus 1, HL2/3, 1 h
[19] = system: Human immunodeficiency virus 1; test: Antiviral activity against HIV-1 HXB-2 infected in human TZM-bl cells assessed as reduction in viral infection pretreated for 30 mins before viral infection and measured after 3 days by luciferase based single cycle infection assay; format: functional, organism-based; details: Human immunodeficiency virus 1, M:B_HXB2R
[20] = Antiviral activity against HIV-1 3B infected in human MT2 cells assessed as reduction in viral infection pretreated for 30 mins before viral infection and measured after 4 days by ELISA based multi cycle infection assay; format: functional, cell-based; details: Human immunodeficiency virus 1, M:B_HXB2R
TZM = test: as §4; format: cell-based; details: tzm, 72 h, time 3 day
Cytochrome P450 2C19 = Cytochrome P450 2C19 (Homo sapiens, UniProt P33261); test: Inhibition of human liver microsome CYP2C19 using mephenytoin as substrate incubated for 20 mins by LC-MS/MS analysis; format: ADME, microsomes
Sequence of Cytochrome P450 2C19 (P33261 whole entry): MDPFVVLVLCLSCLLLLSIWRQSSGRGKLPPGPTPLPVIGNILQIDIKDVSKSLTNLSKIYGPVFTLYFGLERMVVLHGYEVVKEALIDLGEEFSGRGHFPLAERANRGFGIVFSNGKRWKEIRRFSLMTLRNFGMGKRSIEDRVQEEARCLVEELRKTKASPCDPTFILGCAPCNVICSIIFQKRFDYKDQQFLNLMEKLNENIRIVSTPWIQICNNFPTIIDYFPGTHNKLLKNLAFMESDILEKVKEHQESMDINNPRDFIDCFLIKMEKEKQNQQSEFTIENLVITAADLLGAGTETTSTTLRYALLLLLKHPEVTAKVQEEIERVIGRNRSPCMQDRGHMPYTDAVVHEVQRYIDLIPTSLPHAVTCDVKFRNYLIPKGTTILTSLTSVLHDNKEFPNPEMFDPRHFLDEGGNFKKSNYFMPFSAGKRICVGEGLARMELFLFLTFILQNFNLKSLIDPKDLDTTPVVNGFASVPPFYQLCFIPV

Cytochrome P450 2B6 = molecular target: T1, Cytochrome P450 2B6 (Homo sapiens, UniProt P20813); test: Inhibition of human liver microsome CYP2B6 using bupropion as substrate incubated for 20 mins by LC-MS/MS analysis; format: ADME, microsomes
T1 sequence (P20813 whole entry): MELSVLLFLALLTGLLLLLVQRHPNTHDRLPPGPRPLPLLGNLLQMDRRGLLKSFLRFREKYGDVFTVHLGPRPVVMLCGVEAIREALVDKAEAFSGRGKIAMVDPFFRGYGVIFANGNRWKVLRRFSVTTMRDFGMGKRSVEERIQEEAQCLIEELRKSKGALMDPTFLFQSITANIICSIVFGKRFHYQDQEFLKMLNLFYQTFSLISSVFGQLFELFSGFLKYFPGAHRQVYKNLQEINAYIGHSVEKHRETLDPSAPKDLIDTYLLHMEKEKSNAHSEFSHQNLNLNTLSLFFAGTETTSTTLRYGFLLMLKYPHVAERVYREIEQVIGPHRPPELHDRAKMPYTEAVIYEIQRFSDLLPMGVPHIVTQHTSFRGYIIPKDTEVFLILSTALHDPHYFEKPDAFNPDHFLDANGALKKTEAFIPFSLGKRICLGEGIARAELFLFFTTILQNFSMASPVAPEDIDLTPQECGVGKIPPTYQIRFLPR

Cytochrome P450 3A4 = Cytochrome P450 3A4 (Homo sapiens, UniProt P08684); test: Inhibition of human liver microsome CYP3A4 using midazolam as substrate incubated for 20 mins by LC-MS/MS analysis; format: ADME, microsomes
Sequence of Cytochrome P450 3A4 (P08684 whole entry): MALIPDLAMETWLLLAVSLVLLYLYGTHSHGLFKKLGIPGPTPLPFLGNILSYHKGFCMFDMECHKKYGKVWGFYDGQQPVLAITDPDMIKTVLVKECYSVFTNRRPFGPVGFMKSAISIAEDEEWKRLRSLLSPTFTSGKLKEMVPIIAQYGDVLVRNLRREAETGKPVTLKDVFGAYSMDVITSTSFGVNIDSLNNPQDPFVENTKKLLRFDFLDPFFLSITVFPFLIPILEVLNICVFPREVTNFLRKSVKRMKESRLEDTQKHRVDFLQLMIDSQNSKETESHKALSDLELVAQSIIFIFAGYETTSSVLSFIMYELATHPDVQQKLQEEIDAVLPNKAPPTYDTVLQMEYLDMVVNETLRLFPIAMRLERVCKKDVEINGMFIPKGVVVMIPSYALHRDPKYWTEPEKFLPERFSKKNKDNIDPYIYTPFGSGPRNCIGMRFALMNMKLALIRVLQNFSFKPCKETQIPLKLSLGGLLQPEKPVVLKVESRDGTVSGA

NC[C@H](NC(=O)c1ccc(-c2cc(F)c(Cl)c(F)c2)[nH]1)c1nc(CO)cs1
Papp A→B at 2 h [1]: 0.471 ×10⁻⁶ cm/s | Activity [2]: Non-Toxic | solubility kinetic at […], 500 µM [3]: 100 µM (≈ 41.3 µg/mL) | microsomal CLint at 3 µM [4]: 1.6 µL/min/mg | solubility kinetic at […], 500 µM [5]: 500 µM (≈ 206 µg/mL) | IC50 [6]: 0.87 µM | fraction unbound at 5 µM [7]: 0.00281 | IC50 [8]: 0.44 µM | IC50 [9]: 0.079 µM | Papp B→A at 2 h [10]: 17 ×10⁻⁶ cm/s | IC50 [11]: 1.3 µM | CC50 at 72 h [12]: 42.1 µM | remaining at 2 h, 3 µM [13]: 90.4% | CC50 at 96 h [14]: 32.6 µM | CC50 at 48 h [15]: > 51 µM | CC50 at 49 h [16]: 61 µM

NC[C@@H](NC(=O)c1ccc(-c2ccc(C(F)(F)F)cc2)[nH]1)c1ncc(CO)s1
Activity [2]: Non-Toxic | IC50 [17]: 0.97 µM | IC50 [8]: 1 µM | CC50 (MT2): 32 µM | CC50 [15]: 37.7 µM | CC50 at 49 h [16]: 61 µM

NC[C@H](NC(=O)c1ccc(-c2cc(F)c(C(F)(F)F)c(F)c2)[nH]1)c1ncc(CO)s1
CC50 at 72 h [12]: 23 µM | CC50 at 96 h [14]: 14.3 µM

NC[C@@H](NC(=O)c1ccc(-c2cc(F)c(Cl)c(F)c2)[nH]1)c1ncc(CO)s1
CC50 at 72 h [12]: 20.6 µM | CC50 at 96 h [14]: 17.4 µM

NC[C@@H](NC(=O)c1ccc(-c2cc(F)c(Cl)c(F)c2)[nH]1)c1ncc(CO)o1
CC50 at 72 h [12]: 30.9 µM | CC50 at 96 h [14]: 44.7 µM

NC[C@H](NC(=O)c1ccc(-c2cc(F)c(Cl)c(F)c2)[nH]1)c1ncc(CO)s1
CC50 at 72 h [12]: 39.5 µM | CC50 at 96 h [14]: 37 µM | CC50 at 49 h [16]: > 60 µM

CC1(C)CC(NC(=O)C(=O)Nc2ccc(Cl)cc2)CC(C)(C)N1
IC50 [18]: 9.1 µM | CC50 [15]: > 60 µM

NC[C@@H](NC(=O)c1ccc(-c2cc(F)c(C(F)(F)F)c(F)c2)[nH]1)c1ncc(CO)s1
CC50 at 72 h [12]: 23.5 µM | CC50 at 96 h [14]: 15.5 µM

NC[C@H](NC(=O)c1ccc(-c2cc(F)c(Cl)c(F)c2)[nH]1)c1ncc(CO)o1
CC50 at 72 h [12]: 27.7 µM | CC50 at 96 h [14]: 26.5 µM

NC[C@H](NC(=O)c1ccc(-c2ccc(C(F)(F)F)c(F)c2)[nH]1)c1nc(CO)c(CO)s1
IC50 [19]: 3.1 µM | IC50 [20]: 3.6 µM | CC50 (TZM): > 65 µM | CC50 (MT2): 92.3 µM

NC[C@H](NC(=O)c1ccc(-c2ccc(C(F)(F)F)c(F)c2)[nH]1)c1ncc(CO)s1
IC50 [19]: 0.44 µM | IC50 [20]: 0.25 µM | CC50 (TZM): 30.5 µM | CC50 (MT2): 25.6 µM

NC[C@H](NC(=O)c1ccc(-c2ccc(C(F)(F)F)c(F)c2)[nH]1)c1nc(CO)cs1
Papp A→B at 2 h [1]: 0.602 ×10⁻⁶ cm/s | Activity [2]: Non-Toxic | IC50 (Cytochrome P450 2C19): > 25 µM | solubility kinetic at […], 500 µM [3]: 100 µM (≈ 42.8 µg/mL) | microsomal CLint at 3 µM [4]: 1.8 µL/min/mg | solubility kinetic at […], 500 µM [5]: 100 µM (≈ 42.8 µg/mL) | fraction unbound at 5 µM [7]: 0.00949 | Papp B→A at 2 h [10]: 17.7 ×10⁻⁶ cm/s | IC50 [11]: 0.88 µM | IC50 (Cytochrome P450 2B6): > 25 µM | CC50 at 72 h [12]: 21.9 µM | remaining at 2 h, 3 µM [13]: 88.5% | CC50 at 96 h [14]: 22.1 µM | CC50 at 48 h [15]: 34 µM | IC50 (Cytochrome P450 3A4): > 25 µM | CC50 at 49 h [16]: 38.7 µM

CNC[C@@H](NC(=O)c1ccc(-c2cc(F)c(Cl)c(F)c2)[nH]1)c1nc(CO)cs1
IC50 [19]: 0.25 µM | IC50 [20]: 0.4 µM | CC50 (TZM): 23.8 µM | CC50 (MT2): 24 µM

CC(C)(O)c1csc([C@H](CN)NC(=O)c2ccc(-c3cc(F)c(Cl)c(F)c3)[nH]2)n1
IC50 [19]: 0.23 µM | IC50 [20]: 0.25 µM | CC50 (TZM): 28.4 µM | CC50 (MT2): 16.6 µM
